# Results published in ChEMBL document CHEMBL3102723, “Design, synthesis and anti-inflammatory evaluation of novel 5-benzylidene-3,4-dihalo-furan-2-one derivatives” (Eur J Med Chem, 2014).
# Active and inactive are the calls of the source. The calls are words filed in the database; no cut-off is given here.
# Columns and labels:
# [1] = system: RAW264.7; assay: Antiinflammatory activity in mouse RAW264.7 cells assessed as inhibition of LPS-induced nitric oxide release at 10 uM treated 2 hrs before LPS challenge measured after 48 hrs by Griess assay relative to control; format: functional
# [2] = Cytotoxicity against mouse RAW264.7 cells assessed as cell viability at 10 uM after 48 hrs by MTT assay relative to control; format: cell-based; settings: read-out: Activity
# In short: (§1)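 MTT assay. RAW264.7 cells at 4 × 10^3 cells/well, cultured 16 h, then exposed to compounds diluted in DMEM for 48 h. MTT (0.5 mg/mL) added for 4 h, formazan dissolved in DMSO, OD570 read. Viability = compound OD570/blank OD570 × 100%, with the medium-only blank set as 100%. Three independent experiments.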
# [3] = system: RAW264.7; assay: Antiinflammatory activity in mouse RAW264.7 cells assessed as inhibition of LPS-induced TNF-alpha release at 10 uM treated 2 hrs before LPS challenge measured after 24 hrs by ELISA (reference value: 38.3 +/- 3.3 pg/ml); format: functional
# [4] = system: RAW264.7; assay: Antiinflammatory activity in mouse RAW264.7 cells assessed as inhibition of LPS-induced IL-6 release at 10 uM treated 2 hrs before LPS challenge measured after 6 hrs by ELISA (reference value: 7.2 +/- 0.9 pg/ml); format: functional
# [5] = system: RAW264.7; assay: Antiinflammatory activity in mouse RAW264.7 cells assessed as inhibition of LPS-induced IL-6 release at 10 uM treated 2 hrs before LPS challenge measured after 12 hrs by ELISA (reference value: 13.9 +/- 2.6 pg/ml); format: functional
# [6] = system: RAW264.7; assay: Antiinflammatory activity in mouse RAW264.7 cells assessed as inhibition of LPS-induced TNF-alpha release at 10 uM treated 2 hrs before LPS challenge measured by ELISA; format: functional, cell-based; settings: TDE = time-dependent effect
# [7] = system: RAW264.7; assay: Antiinflammatory activity in mouse RAW264.7 cells assessed as inhibition of LPS-induced IL-6 release at 10 uM treated 2 hrs before LPS challenge measured after 24 hrs by ELISA (reference value: 45.1 +/- 5.6 pg/ml); format: functional
# [8] = system: RAW264.7; assay: Antiinflammatory activity in mouse RAW264.7 cells assessed as inhibition of LPS-induced IL-6 release at 10 uM treated 2 hrs before LPS challenge measured by ELISA; format: functional, cell-based; settings: TDE = time-dependent effect
# [9] = system: RAW264.7; assay: Antiinflammatory activity in mouse RAW264.7 cells assessed as inhibition of LPS-induced TNF-alpha release at 10 uM treated 2 hrs before LPS challenge measured after 6 hrs by ELISA (reference value: 5.9 +/- 0.5 pg/ml); format: functional
# [10] = system: RAW264.7; assay: Antiinflammatory activity in mouse RAW264.7 cells assessed as inhibition of LPS-induced TNF-alpha release at 10 uM treated 2 hrs before LPS challenge measured after 12 hrs by ELISA (reference value: 11.8 +/- 1.2 pg/ml); format: functional
# [11] = target: T1, Peroxisome proliferator-activated receptor gamma (Mus musculus) (UniProt P37238); assay: Inhibition of PPARgamma in mouse RAW264.7 cells assessed as inhibition of LPS-induced JNK phosphorylation at 10 uM after 4 hrs by Western blot analysis; format: cell-based
# T1 sequence (whole entry): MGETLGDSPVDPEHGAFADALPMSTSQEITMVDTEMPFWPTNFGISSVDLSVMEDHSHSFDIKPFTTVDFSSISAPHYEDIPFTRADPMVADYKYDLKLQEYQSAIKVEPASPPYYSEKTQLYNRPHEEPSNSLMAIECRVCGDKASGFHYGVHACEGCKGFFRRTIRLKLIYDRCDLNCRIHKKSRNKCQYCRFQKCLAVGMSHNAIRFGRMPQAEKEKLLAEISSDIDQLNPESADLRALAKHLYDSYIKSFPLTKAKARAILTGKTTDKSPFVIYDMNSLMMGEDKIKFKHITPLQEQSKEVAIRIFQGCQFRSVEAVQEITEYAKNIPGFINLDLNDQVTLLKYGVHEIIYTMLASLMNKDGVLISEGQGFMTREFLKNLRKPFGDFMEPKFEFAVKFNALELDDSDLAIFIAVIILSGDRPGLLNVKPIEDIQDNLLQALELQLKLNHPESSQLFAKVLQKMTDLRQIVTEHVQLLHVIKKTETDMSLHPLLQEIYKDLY
# In short: (§2)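 RAW264.7 cells at 2 × 10^6 per well, cultured 18 h, then given fresh medium with compounds plus 500 ng/mL LPS for 4 h, with GW9662 at 5 where included. Lysates clarified at 14,000 × g, protein by BCA, equal loads on SDS-PAGE. Blots blocked in 5% milk/TBST, primary antibodies 1:1000 overnight, secondary 1:1000 90 min, ECL detection. Means ± SD (n = 3).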
# [12] = target: T1, Peroxisome proliferator-activated receptor gamma (Mus musculus); assay: Inhibition of PPARgamma in mouse RAW264.7 cells assessed as inhibition of LPS-induced NF-kappaB 65 phosphorylation at 10 uM after 4 hrs by Western blot analysis in presence of PPARgamma antagonist GW9662; format: cell-based; in short: as §2
# [13] = target: T1, Peroxisome proliferator-activated receptor gamma (Mus musculus); assay: Inhibition of PPARgamma in mouse RAW264.7 cells assessed as inhibition of LPS-induced ERK1/2 phosphorylation at 10 uM after 4 hrs by Western blot analysis in presence of PPARgamma antagonist GW9662; format: cell-based; in short: as §2
# [14] = target: T1, Peroxisome proliferator-activated receptor gamma (Mus musculus); assay: Inhibition of PPARgamma in mouse RAW264.7 cells assessed as inhibition of LPS-induced p38 MAPK phosphorylation at 10 uM after 4 hrs by Western blot analysis; format: cell-based; in short: as §2
# [15] = target: T1, Peroxisome proliferator-activated receptor gamma (Mus musculus); assay: Inhibition of PPARgamma in mouse RAW264.7 cells assessed as inhibition of LPS-induced JNK phosphorylation at 10 uM after 4 hrs by Western blot analysis in presence of PPARgamma antagonist GW9662; format: cell-based; in short: as §2
# [16] = target: T1, Peroxisome proliferator-activated receptor gamma (Mus musculus); assay: Inhibition of PPARgamma in mouse RAW264.7 cells assessed as inhibition of LPS-induced ERK1/2 phosphorylation at 10 uM after 4 hrs by Western blot analysis; format: cell-based; in short: as §2
# [17] = target: T1, Peroxisome proliferator-activated receptor gamma (Mus musculus); assay: Inhibition of PPARgamma in mouse RAW264.7 cells assessed as inhibition of LPS-induced NF-kappaB 65 phosphorylation at 10 uM after 4 hrs by Western blot analysis; format: cell-based; in short: as §2
# [18] = target: T1, Peroxisome proliferator-activated receptor gamma (Mus musculus); assay: Inhibition of PPARgamma in mouse RAW264.7 cells assessed as inhibition of LPS-induced p38 MAPK phosphorylation at 10 uM after 4 hrs by Western blot analysis in presence of PPARgamma antagonist GW9662; format: cell-based; in short: as §2
# [19] = target: T1, Peroxisome proliferator-activated receptor gamma (Mus musculus); assay: Inhibition of PPARgamma in mouse RAW264.7 cells assessed as inhibition of LPS-induced IkappaBalpha phosphorylation at 10 uM after 4 hrs by Western blot analysis; format: cell-based; in short: as §2
# [20] = target: T1, Peroxisome proliferator-activated receptor gamma (Mus musculus); assay: Inhibition of PPARgamma in mouse RAW264.7 cells assessed as inhibition of LPS-induced IkappaBalpha phosphorylation at 10 uM after 4 hrs by Western blot analysis in presence of PPARgamma antagonist GW9662; format: cell-based; in short: as §2
# [21] = Cytotoxicity against mouse RAW264.7 cells assessed as cell viability at 5 uM after 48 hrs by MTT assay relative to control; format: cell-based; settings: read-out: Activity; in short: as §1
smiles,measurement,setting,value
COc1ccc2c(c1)c(CC(=O)O)c(C)n2C(=O)c1ccc(Cl)cc1 [INDOMETHACIN],inhibition at 10 µM,[1],31.3%
same,"viability at 48 h, 10 µM",[2],101%
same,Activity,[3],1242 pg/mL
same,Activity,[4],2313.5 pg/mL
same,Activity,[5],2989.6 pg/mL
same,inhibition,[6],tde
same,Activity,[7],7645.9 pg/mL
same,inhibition,[8],tde
same,Activity,[9],366.5 pg/mL
same,Activity,[10],612.6 pg/mL
CCOc1cc(/C=C2\OC(=O)C(Br)=C2Br)ccc1OCCc1ccc(CC)cn1,inhibition,[11],Active
same,inhibition at 10 µM,[1],80.1%
same,inhibition,[12],inactive
same,"viability at 48 h, 10 µM",[2],93.1%
same,inhibition,[13],inactive
same,Activity,[3],1044.2 pg/mL
same,Activity,[4],598.1 pg/mL
same,inhibition,[14],Active
same,inhibition,[15],inactive
same,inhibition,[16],Active
same,Activity,[5],902.2 pg/mL
same,inhibition,[6],tde
same,inhibition,[17],Active
same,inhibition,[18],inactive
same,inhibition,[19],Active
same,Activity,[7],2360.2 pg/mL
same,inhibition,[8],tde
same,inhibition,[20],inactive
same,Activity,[9],323.8 pg/mL
same,Activity,[10],519.8 pg/mL
O=C1O/C(=C\c2ccc(OCCc3ccccn3)cc2)C(Br)=C1Br,inhibition at 10 µM,[1],38%
O=C1O/C(=C\c2ccc(OCCc3ccccn3)cc2)C(Cl)=C1Cl,inhibition at 10 µM,[1],20.2%
CCc1ccc(CCOc2ccc(/C=C3\OC(=O)C(Br)=C3Br)cc2)nc1,inhibition at 10 µM,[1],43.6%
CN(CCOc1ccc(CC2SC(=O)NC2=O)cc1)c1ccccn1 (stereo unspecified) [ROSIGLITAZONE],inhibition at 10 µM,[1],16.7%
same,"viability at 48 h, 10 µM",[2],99.7%
same,Activity,[3],1293.8 pg/mL
same,Activity,[4],2783.9 pg/mL
same,Activity,[5],3477.9 pg/mL
same,inhibition,[6],tde
same,Activity,[7],8388.6 pg/mL
same,inhibition,[8],tde
same,Activity,[9],416.9 pg/mL
same,Activity,[10],631.3 pg/mL
O=C1O/C(=C\c2ccc(OCc3ccccn3)cc2)C(Br)=C1Br,inhibition at 10 µM,[1],29.2%
CCOc1cc(/C=C2\OC(=O)C(Br)=C2Br)ccc1OCc1ccccn1,inhibition at 10 µM,[1],42.2%
O=C(Nc1ccccc1)c1cc([N+](=O)[O-])ccc1Cl,"viability at 48 h, 5 µM",[21],101%
O=C1O/C(=C\c2ccc(OCc3ccccn3)cc2)C(Cl)=C1Cl,inhibition at 10 µM,[1],16.3%
COc1cc(/C=C2\OC(=O)C(Cl)=C2Cl)ccc1OCCc1ccccn1,inhibition at 10 µM,[1],38.9%
Cc1nc(C)c(COc2ccc(/C=C3\SC(=O)NC3=O)cc2)nc1C,inhibition at 10 µM,[1],19.3%
CCOc1cc(/C=C2\SC(=O)NC2=O)ccc1OCc1nc(C)c(C)nc1C,inhibition at 10 µM,[1],30.7%
CCc1ccc(CCOc2ccc(/C=C3\OC(=O)C(Br)=C3Br)cc2OC)nc1,inhibition,[11],Active
same,inhibition at 10 µM,[1],75.8%
same,inhibition,[12],inactive
same,"viability at 48 h, 10 µM",[2],98.1%
same,inhibition,[13],inactive
same,Activity,[3],1110.5 pg/mL
same,Activity,[4],1705.9 pg/mL
same,inhibition,[14],Active
same,inhibition,[15],inactive
same,inhibition,[16],Active
same,Activity,[5],2528.4 pg/mL
same,inhibition,[6],tde
same,inhibition,[17],Active
same,inhibition,[18],inactive
same,inhibition,[19],Active
same,Activity,[7],6360 pg/mL
same,inhibition,[8],tde
same,inhibition,[20],inactive
same,Activity,[9],347.1 pg/mL
same,Activity,[10],575.6 pg/mL
Cc1nc(C)c(COc2ccc(/C=C3\OC(=O)C(Br)=C3Br)cc2)nc1C,inhibition at 10 µM,[1],30.1%
COc1cc(/C=C2\SC(=O)NC2=O)ccc1OCc1nc(C)c(C)nc1C,inhibition at 10 µM,[1],24.9%
COc1cc(/C=C2\OC(=O)C(Br)=C2Br)ccc1OCc1nc(C)c(C)nc1C,inhibition at 10 µM,[1],37.2%
COc1cc(/C=C2\OC(=O)C(Br)=C2Br)ccc1OCc1ccccn1,inhibition at 10 µM,[1],33.9%
COc1cc(/C=C2\OC(=O)C(Br)=C2Br)ccc1OCCc1ccccn1,inhibition at 10 µM,[1],54.7%
CCOc1cc(/C=C2\OC(=O)C(Cl)=C2Cl)ccc1OCc1ccccn1,inhibition at 10 µM,[1],36.8%
CCOc1cc(/C=C2\OC(=O)C(Br)=C2Br)ccc1OCCc1ccccn1,inhibition at 10 µM,[1],62.9%
COc1cc(/C=C2\OC(=O)C(Cl)=C2Cl)ccc1OCc1ccccn1,inhibition at 10 µM,[1],36.4%
CCOc1cc(/C=C2\OC(=O)C(Cl)=C2Cl)ccc1OCCc1ccccn1,inhibition at 10 µM,[1],50.4%
Cc1nc(C)c(COc2cccc(/C=C3\SC(=O)NC3=O)c2)nc1C,inhibition at 10 µM,[1],23.5%
CCc1ccc(CCOc2ccc(/C=C3\OC(=O)C(Cl)=C3Cl)cc2)nc1,inhibition at 10 µM,[1],40.8%
